Measurements from ChEMBL document CHEMBL1781963, “Discovery of novel hepatoselective HMG-CoA reductase inhibitors for treating hypercholesterolemia: a bench-to-bedside case study on tissue selective drug distribution” (Bioorg Med Chem Lett, 2011).

Key:
Homo sapiens [1] = experiment: Inhibition of HMG-CoA reductase in human assessed as decrease in AUC (0 to 72 hrs) of mevalonate level in plasma at 320 mg administered as single dose relative to control; type: functional
[2] = Cmax in human plasma at 10 mg administered as single dose; type: ADME, organism-based; parameters: dose 10 mg
In short: (§1)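 Phase 1 single ascending oral dose in healthy volunteers, about 5–6 subjects per dose. Total plasma drug Cmax and AUC(0-∞) were measured. Free-drug exposures were derived using plasma protein binding.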

Plasma [3] = experiment: fCmax in human plasma at 120 mg administered as single dose; type: ADME, cell-free
In short: (§2)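 Phase 1 single ascending oral dose in healthy volunteers, with N per dose group. Total plasma Cmax and AUC(0-∞) were measured. Free-drug exposures were derived from these using plasma protein binding (human plasma fu measured at 0.5 μg/mL).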

[4] = Cmax in human plasma at 3 mg administered as single dose; type: ADME, organism-based; parameters: dose 3 mg; in short: as §1
[5] = Cmax in human plasma at 120 mg administered as single dose; type: ADME, organism-based; parameters: dose 120 mg; in short: as §1
Plasma [6] = experiment: fAUC (0 to infinity) in human plasma at 240 mg administered as single dose; type: ADME, cell-free; in short: as §2
[7] = Cmax in human plasma at 240 mg administered as single dose; type: ADME, organism-based; parameters: dose 240 mg; in short: as §1
Rattus norvegicus = experiment: Inhibition of HMG-CoA reductase in Sprague-Dawley rat assessed as reduction of mevalonate level in plasma at 10 mg/kg, po administered as single dose after 24 hrs relative to control; type: functional
Homo sapiens [8] = experiment: Inhibition of HMG-CoA reductase in human assessed as decrease in AUC (0 to 24 hrs) of mevalonate level in plasma at 5 mg administered as single dose relative to control; type: functional
Homo sapiens [9] = experiment: Inhibition of HMG-CoA reductase in human assessed as decrease in AUC (0 to 24 hrs) of mevalonate level in plasma at 160 mg administered as single dose relative to control; type: functional
[10] = Terminal half life in human plasma at 160 mg administered as single dose; type: ADME, cell-free; settings: read-out: beta t1/2 (converted)
[11] = Cmax in human plasma at 80 mg administered as single dose; type: ADME, organism-based; parameters: dose 80 mg; in short: as §1
Homo sapiens [12] = experiment: Inhibition of HMG-CoA reductase in human assessed as decrease in AUC (0 to 72 hrs) of mevalonate level in plasma at 160 mg administered as single dose relative to control; type: functional
[13] = Cmax in human plasma at 20 mg administered as single dose; type: ADME, organism-based; parameters: dose 20 mg; in short: as §1
Homo sapiens [14] = experiment: Inhibition of HMG-CoA reductase in human assessed as decrease in AUC (0 to 72 hrs) of mevalonate level in plasma at 80 mg administered as single dose relative to control; type: functional
Plasma [15] = experiment: fCmax in human plasma at 1 mg administered as single dose; type: ADME, cell-free; in short: as §2
Homo sapiens [16] = experiment: Inhibition of HMG-CoA reductase in human assessed as decrease in LDL-cholesterol level in plasma at 10 mg administered qd for 14 days relative to control; type: functional
[17] = Cmax in human plasma at 10 mg administered qd for 14 days; type: ADME, organism-based; parameters: dose 10 mg

O=C([O-])C[C@H](O)C[C@H](O)CCn1c(-c2ccc(F)cc2)nc(C(=O)NCc2cccc(F)c2)c1C1CC1.[Na+]
inhibition (INH) (Homo sapiens [1]): -28%
Cmax [2]: 0.355 ng/mL
fCmax (Plasma [3]): 0.96 ng/mL
Cmax [4]: 0.0552 ng/mL
Cmax [5]: 3.31 ng/mL
fAUC (Plasma [6]): 7.89 ng·h/mL
Cmax [7]: 9.27 ng/mL
inhibition in vivo at 10 mg/kg (Rattus norvegicus): 47%

Cc1ccc(CNC(=O)c2nn(-c3ccc(F)cc3)c(CC[C@@H](O)C[C@@H](O)CC(=O)O)c2C(C)C)cc1
inhibition (INH) (Homo sapiens [8]): -13%
inhibition (INH) (Homo sapiens [9]): -55%
half-life [10]: 8.87 h
Cmax [11]: 4480 ng/mL
inhibition (INH) (Homo sapiens [12]): -24%
Cmax [13]: 740 ng/mL
inhibition (INH) (Homo sapiens [14]): -29%
fCmax (Plasma [15]): 1.71 ng/mL

CC(C)c1nc(N(C)S(C)(=O)=O)nc(-c2ccc(F)cc2)c1/C=C/[C@@H](O)C[C@@H](O)CC(=O)O [ROSUVASTATIN]
inhibition (INH) (Homo sapiens [16]): 41.3%
Cmax [17]: 4.58 ng/mL
